# Test results from ChEMBL document CHEMBL5376013, “Design, synthesis and biological evaluation of novel morpholinopyrimidine-5-carbonitrile derivatives as dual PI3K/mTOR inhibitors” (RSC Med Chem, 2024).
# Columns and labels:
# Type in all cases: functional
# Settings in all cases: read-out: GI
# OVCAR-5 = assay: Antitumor activity against human OVCAR-5 cells assessed as growth inhibition at 10 uM relative to control
# Procedure, shortened: (§1)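 After drug addition, plates were incubated 48 h at 37 °C under 5% CO2. Adherent cells were fixed with cold TCA (10% final, 60 min, 4 °C) and suspension cells with 16% final TCA. Staining used 0.4% SRB in 1% acetic acid, solubilized in 10 mM trizma, read at A515. Percent growth was calculated from time-zero, control and treated absorbances.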
# SK-OV-3 = assay: Antitumor activity against human SK-OV-3 cells assessed as growth inhibition at 10 uM relative to control
# Procedure, shortened: (§2)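 Drug exposure 48 h at 37 °C, 5% CO2. Adherent cells fixed with cold TCA (10% final), suspension cells with TCA (16% final). Stained with 0.4% SRB in 1% acetic acid, dissolved in 10 mM Tris, A515. Growth relative to time-zero and untreated control.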
# SF-295 = assay: Antitumor activity against human SF-295 cells assessed as growth inhibition at 10 uM relative to control; procedure, shortened: as §1
# UACC-62 = assay: Antitumor activity against human UACC-62 cells assessed as growth inhibition at 10 uM relative to control; procedure, shortened: as §2
# NCI-H226 = assay: Antitumor activity against human NCI-H226 cells assessed as growth inhibition at 10 uM relative to control; procedure, shortened: as §1
# NCI/ADR-RES = assay: Antitumor activity against human NCI-ADR-RES cells assessed as growth inhibition at 10 uM relative to control; procedure, shortened: as §1
# SW-620 = assay: Antitumor activity against human SW-620 cells assessed as growth inhibition at 10 uM relative to control; procedure, shortened: as §2
# IGROV-1 = assay: Antitumor activity against human IGROV-1 cells assessed as growth inhibition at 10 uM relative to control; procedure, shortened: as §1
# SNB-19 = assay: Antitumor activity against human SNB-19 cells assessed as growth inhibition at 10 uM relative to control; procedure, shortened: as §2
# SK-MEL-28 = assay: Antitumor activity against human SK-MEL-28 cells assessed as growth inhibition at 10 uM relative to control; procedure, shortened: as §2
# U-251 = assay: Antitumor activity against human U-251 cells assessed as growth inhibition at 10 uM relative to control; procedure, shortened: as §2
# A498 = assay: Antitumor activity against human A498 cells assessed as growth inhibition at 10 uM relative to control; procedure, shortened: as §1
# RPMI-8226 = assay: Antitumor activity against human RPMI-8226 cells assessed as growth inhibition at 10 uM relative to control; procedure, shortened: as §1
# HL-60 = assay: Antitumor activity against human HL-60 cells assessed as growth inhibition at 10 uM relative to control; procedure, shortened: as §1
# UO-31 = assay: Antitumor activity against human UO-31 cells assessed as growth inhibition at 10 uM relative to control; procedure, shortened: as §2
# SK-MEL-2 = assay: Antitumor activity against human SK-MEL-2 cells assessed as growth inhibition at 10 uM relative to control; procedure, shortened: as §1
# SNB-75 = assay: Antitumor activity against human SNB-75 cells assessed as growth inhibition at 10 uM relative to control; procedure, shortened: as §2
# Malme-3M = assay: Antitumor activity against human Malme-3M cells assessed as growth inhibition at 10 uM relative to control; procedure, shortened: as §1
# HT-29 = assay: Antitumor activity against human HT-29 cells assessed as growth inhibition at 10 uM relative to control; procedure, shortened: as §1
# NCI-H460 = assay: Antitumor activity against human NCI-H460 cells assessed as growth inhibition at 10 uM relative to control; procedure, shortened: as §1
# HCT-116 = assay: Antitumor activity against human HCT-116 cells assessed as growth inhibition at 10 uM relative to control; procedure, shortened: as §1
# MDA-MB-435 = assay: Antitumor activity against human MDA-MB-435 cells assessed as growth inhibition at 10 uM relative to control; procedure, shortened: as §1
# M14 = assay: Antitumor activity against human M14 cells assessed as growth inhibition at 10 uM relative to control; procedure, shortened: as §1
# MDA-MB-231 = assay: Antitumor activity against human MDA-MB-231 cells assessed as growth inhibition at 10 uM relative to control; procedure, shortened: as §1
# NCI-H522 = assay: Antitumor activity against human NCI-H522 cells assessed as growth inhibition at 10 uM relative to control; procedure, shortened: as §1
# NCI-H322M = assay: Antitumor activity against human NCI-H322M cells assessed as growth inhibition at 10 uM relative to control; procedure, shortened: as §1
# RXF 393 = assay: Antitumor activity against human RXF 393 cells assessed as growth inhibition at 10 uM relative to control; procedure, shortened: as §1
# SN12C = assay: Antitumor activity against human SN12C cells assessed as growth inhibition at 10 uM relative to control; procedure, shortened: as §2
# TK-10 = assay: Antitumor activity against human TK-10 cells assessed as growth inhibition at 10 uM relative to control; procedure, shortened: as §2
# T47D = assay: Antitumor activity against human T47D cells assessed as growth inhibition at 10 uM relative to control; procedure, shortened: as §2
# NCI-H23 = assay: Antitumor activity against human NCI-H23 cells assessed as growth inhibition at 10 uM relative to control; procedure, shortened: as §1
# CAKI-1 = assay: Antitumor activity against human CAKI-1 cells assessed as growth inhibition at 10 uM relative to control; procedure, shortened: as §1
# SF-268 = assay: Antitumor activity against human SF-268 cells assessed as growth inhibition at 10 uM relative to control; procedure, shortened: as §1
# COLO 205 = assay: Antitumor activity against human COLO 205 cells assessed as growth inhibition at 10 uM relative to control; procedure, shortened: as §1
# HOP-62 = assay: Antitumor activity against human HOP-62 cells assessed as growth inhibition at 10 uM relative to control; procedure, shortened: as §1
# 786-0 = assay: Antitumor activity against human 786-0 cells assessed as growth inhibition at 10 uM relative to control; procedure, shortened: as §1
# Hs-578T = assay: Antitumor activity against human Hs-578T cells assessed as growth inhibition at 10 uM relative to control; procedure, shortened: as §1
# HOP-92 = assay: Antitumor activity against human HOP-92 cells assessed as growth inhibition at 10 uM relative to control; procedure, shortened: as §1
# UACC-257 = assay: Antitumor activity against human UACC-257 cells assessed as growth inhibition at 10 uM relative to control; procedure, shortened: as §2
# HCC 2998 = assay: Antitumor activity against human HCC 2998 cells assessed as growth inhibition at 10 uM relative to control; procedure, shortened: as §1
# OVCAR-4 = assay: Antitumor activity against human OVCAR-4 cells assessed as growth inhibition at 10 uM relative to control; procedure, shortened: as §1
# EKVX = assay: Antitumor activity against human EKVX cells assessed as growth inhibition at 10 uM relative to control; procedure, shortened: as §1
# KM12 = assay: Antitumor activity against human KM12 cells assessed as growth inhibition at 10 uM relative to control; procedure, shortened: as §1
# SF-539 = assay: Antitumor activity against human SF-539 cells assessed as growth inhibition at 10 uM relative to control; procedure, shortened: as §1
# SR = assay: Antitumor activity against human SR cells assessed as growth inhibition at 10 uM relative to control; procedure, shortened: as §2
# SK-MEL-5 = assay: Antitumor activity against human SK-MEL-5 cells assessed as growth inhibition at 10 uM relative to control; procedure, shortened: as §2
smiles,measurement,setting,value
N#Cc1c(-c2ccc(Cl)cc2)nc(N2NC(=O)CC2=N)nc1N1CCOCC1,inhibition of growth at 10 µM,OVCAR-5,< 1%
same,inhibition of growth at 10 µM,SK-OV-3,< 1%
same,inhibition of growth at 10 µM,SF-295,< 1%
same,inhibition of growth at 10 µM,UACC-62,86.2%
same,inhibition of growth at 10 µM,NCI-H226,< 1%
same,inhibition of growth at 10 µM,NCI/ADR-RES,< 1%
same,inhibition of growth at 10 µM,SW-620,< 1%
same,inhibition of growth at 10 µM,IGROV-1,< 1%
same,inhibition of growth at 10 µM,SNB-19,< 1%
same,inhibition of growth at 10 µM,SK-MEL-28,< 1%
same,inhibition of growth at 10 µM,U-251,< 1%
same,inhibition of growth at 10 µM,A498,34.3%
same,inhibition of growth at 10 µM,RPMI-8226,< 1%
same,inhibition of growth at 10 µM,HL-60,< 1%
same,inhibition of growth at 10 µM,UO-31,24.6%
same,inhibition of growth at 10 µM,SK-MEL-2,< 1%
same,inhibition of growth at 10 µM,SNB-75,24.3%
same,inhibition of growth at 10 µM,Malme-3M,58%
same,inhibition of growth at 10 µM,HT-29,< 1%
same,inhibition of growth at 10 µM,NCI-H460,< 1%
same,inhibition of growth at 10 µM,HCT-116,< 1%
same,inhibition of growth at 10 µM,MDA-MB-435,< 1%
same,inhibition of growth at 10 µM,M14,< 1%
same,inhibition of growth at 10 µM,MDA-MB-231,< 1%
same,inhibition of growth at 10 µM,NCI-H522,13.6%
same,inhibition of growth at 10 µM,NCI-H322M,< 1%
same,inhibition of growth at 10 µM,RXF 393,< 1%
same,inhibition of growth at 10 µM,SN12C,< 1%
same,inhibition of growth at 10 µM,TK-10,< 1%
same,inhibition of growth at 10 µM,T47D,< 1%
same,inhibition of growth at 10 µM,NCI-H23,< 1%
same,inhibition of growth at 10 µM,CAKI-1,< 1%
same,inhibition of growth at 10 µM,SF-268,< 1%
same,inhibition of growth at 10 µM,COLO 205,< 1%
same,inhibition of growth at 10 µM,HOP-62,< 1%
same,inhibition of growth at 10 µM,786-0,< 1%
same,inhibition of growth at 10 µM,Hs-578T,< 1%
same,inhibition of growth at 10 µM,HOP-92,12.6%
same,inhibition of growth at 10 µM,UACC-257,< 1%
same,inhibition of growth at 10 µM,HCC 2998,< 1%
same,inhibition of growth at 10 µM,OVCAR-4,< 1%
same,inhibition of growth at 10 µM,EKVX,< 1%
same,inhibition of growth at 10 µM,KM12,< 1%
same,inhibition of growth at 10 µM,SF-539,< 1%
same,inhibition of growth at 10 µM,SR,< 1%
same,inhibition of growth at 10 µM,SK-MEL-5,< 1%
CC1=NN(c2nc(-c3ccc(Cl)cc3)c(C#N)c(N3CCOCC3)n2)C(=O)C1,inhibition of growth at 10 µM,OVCAR-5,15.2%
same,inhibition of growth at 10 µM,SK-OV-3,13.4%
same,inhibition of growth at 10 µM,SF-295,< 1%
same,inhibition of growth at 10 µM,UACC-62,21%
same,inhibition of growth at 10 µM,NCI-H226,10.2%
same,inhibition of growth at 10 µM,NCI/ADR-RES,< 1%
same,inhibition of growth at 10 µM,SW-620,14.8%
same,inhibition of growth at 10 µM,IGROV-1,19%
same,inhibition of growth at 10 µM,SNB-19,< 1%
same,inhibition of growth at 10 µM,SK-MEL-28,12.9%
same,inhibition of growth at 10 µM,U-251,< 1%
same,inhibition of growth at 10 µM,A498,42%
same,inhibition of growth at 10 µM,RPMI-8226,42.9%
same,inhibition of growth at 10 µM,HL-60,18.2%
same,inhibition of growth at 10 µM,UO-31,28.1%
same,inhibition of growth at 10 µM,SK-MEL-2,12.9%
same,inhibition of growth at 10 µM,SNB-75,43.5%
same,inhibition of growth at 10 µM,Malme-3M,< 1%
same,inhibition of growth at 10 µM,HT-29,< 1%
same,inhibition of growth at 10 µM,NCI-H460,< 1%
same,inhibition of growth at 10 µM,HCT-116,< 1%
same,inhibition of growth at 10 µM,MDA-MB-435,12.2%
same,inhibition of growth at 10 µM,M14,10%
same,inhibition of growth at 10 µM,MDA-MB-231,< 1%
same,inhibition of growth at 10 µM,NCI-H522,21.1%
same,inhibition of growth at 10 µM,NCI-H322M,< 1%
same,inhibition of growth at 10 µM,RXF 393,56.6%
same,inhibition of growth at 10 µM,SN12C,112%
same,inhibition of growth at 10 µM,TK-10,< 1%
same,inhibition of growth at 10 µM,T47D,< 1%
same,inhibition of growth at 10 µM,NCI-H23,19.3%
same,inhibition of growth at 10 µM,CAKI-1,29.9%
same,inhibition of growth at 10 µM,SF-268,< 1%
same,inhibition of growth at 10 µM,COLO 205,< 1%
same,inhibition of growth at 10 µM,HOP-62,12.6%
same,inhibition of growth at 10 µM,786-0,13.4%
same,inhibition of growth at 10 µM,Hs-578T,45.4%
same,inhibition of growth at 10 µM,HOP-92,93.7%
same,inhibition of growth at 10 µM,UACC-257,< 1%
same,inhibition of growth at 10 µM,HCC 2998,< 1%
same,inhibition of growth at 10 µM,OVCAR-4,48.5%
same,inhibition of growth at 10 µM,EKVX,11.2%
same,inhibition of growth at 10 µM,KM12,< 1%
same,inhibition of growth at 10 µM,SF-539,< 1%
same,inhibition of growth at 10 µM,SR,< 1%
same,inhibition of growth at 10 µM,SK-MEL-5,< 1%
